Measurements as given in ChEMBL document CHEMBL4351008, “Discovery of novel pyrimidine-based benzothiazole derivatives as potent cyclin-dependent kinase 2 inhibitors with anticancer activity” (Eur J Med Chem, 2019).

Columns and labels:
HCT-116 [1] = experiment: Antiproliferative activity against human HCT116 cells incubated for 48 hrs by MTT assay; format: functional, cell-based; details: HCT-116, 48 h
In short: (§1)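 Cells kept at 37 °C in humidified 5% CO2: MDA-MB-231, MCF-7, HeLa and HCT116 in RPMI-1640; PC-3 in DMEM/F12; both media had 10% FBS. Compounds came from 60 mM DMSO stocks diluted in medium. At 70–80% confluence, cells got fresh medium with compound for 48 h at 37 °C, with 0.1% DMSO as negative control. MTT (5 mg/mL stock) was added for 4 h, and formazan was dissolved in DMSO and read at 570 nm. % inhibition was taken relative to control, IC50 was fitted, and data are mean ± SD of three independent experiments in duplicate.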

MDA-MB-231 = experiment: Antiproliferative activity against human MDA-MB-231 cells incubated for 48 hrs by MTT assay; format: functional, cell-based; details: MDA-MB-231, 48 h; in short: as §1
MCF7 = experiment: Antiproliferative activity against human MCF7 cells incubated for 48 hrs by MTT assay; format: functional, cell-based; details: MCF7, 48 h; in short: as §1
HeLa = experiment: Antiproliferative activity against human HeLa cells incubated for 48 hrs by MTT assay; format: functional, cell-based; in short: as §1
PC-3 = experiment: Antiproliferative activity against human PC3 cells incubated for 48 hrs by MTT assay; format: functional, cell-based; details: PC-3, 48 h; in short: as §1
CDK2/Cyclin A2 = CDK2/Cyclin A2 (Homo sapiens, UniProt P24941); experiment: Inhibition of CDK2/cyclin A2 (unknown origin) using histone H1 and ATP as substrate incubated for 40 mins by kinase-glo luminescence assay; format: protein-complex assay
[2] = biological target: T1, CDK2/Cyclin A2 (Homo sapiens) (UniProt P24941+P20248); experiment: Inhibition of CDK2/cyclin A2 (unknown origin) using histone H1 and ATP as substrate at 1 uM incubated for 40 mins by kinase-glo luminescence assay relative to control; format: protein-complex assay
In short: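 Recombinant CDK2/cyclin A2 (0.2 µg/mL) was run with 0.1 mg/mL histone H1 and 10 µM ATP in 40 mM Tris pH 7.4, 10 mM MgCl2, 0.1 mg/mL BSA and 1 mM DTT, for 40 min at 30 °C. Compound was tested at 1 µM final, with 1% DMSO final. Remaining ATP was quantified by Kinase-Glo Plus luminescence, which is inversely related to kinase activity.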

HCT-116 [3] = experiment: Induction of cell cycle arrest in human HCT116 cells assessed as accumulation at G0/G1 phase at 0.35 uM incubated for 24 hrs by PI staining based flow cytometric analysis (reference value: 37.26%); format: functional
HCT-116 [4] = experiment: Induction of cell cycle arrest in human HCT116 cells assessed as accumulation at G2/M phase at 0.35 uM incubated for 24 hrs by PI staining based flow cytometric analysis (reference value: 17.48%); format: functional
HCT-116 [5] = experiment: Induction of cell cycle arrest in human HCT116 cells assessed as accumulation at S phase at 0.35 uM incubated for 24 hrs by PI staining based flow cytometric analysis (reference value: 45.26%); format: functional
HCT-116 [6] = experiment: Induction of cell cycle arrest in human HCT116 cells assessed as accumulation at G0/G1 phase at 0.7 uM incubated for 24 hrs by PI staining based flow cytometric analysis (reference value: 37.26%); format: functional
HCT-116 [7] = experiment: Induction of cell cycle arrest in human HCT116 cells assessed as accumulation at G2/M phase at 0.7 uM incubated for 24 hrs by PI staining based flow cytometric analysis (reference value: 17.48%); format: functional
HCT-116 [8] = experiment: Induction of cell cycle arrest in human HCT116 cells assessed as accumulation at S phase at 0.7 uM incubated for 24 hrs by PI staining based flow cytometric analysis (reference value: 45.26%); format: functional
HCT-116 [9] = experiment: Induction of cell cycle arrest in human HCT116 cells assessed as accumulation at G0/G1 phase at 1.4 uM incubated for 24 hrs by PI staining based flow cytometric analysis (reference value: 37.26%); format: functional
HCT-116 [10] = experiment: Induction of cell cycle arrest in human HCT116 cells assessed as accumulation at G2/M phase at 1.4 uM incubated for 24 hrs by PI staining based flow cytometric analysis (reference value: 17.48%); format: functional
HCT-116 [11] = experiment: Induction of cell cycle arrest in human HCT116 cells assessed as accumulation at S phase at 1.4 uM incubated for 24 hrs by PI staining based flow cytometric analysis (reference value: 45.26%); format: functional
HCT-116 [12] = experiment: Induction of apoptosis in human HCT116 cells assessed as live cells at 0.35 uM incubated for 24 hrs by Annexin-V-FITC/propidium iodide staining based flow cytometric analysis (reference value: 97.7%); format: functional
HCT-116 [13] = experiment: Induction of apoptosis in human HCT116 cells assessed as early apoptotic cells at 0.35 uM incubated for 24 hrs by Annexin-V-FITC/propidium iodide staining based flow cytometric analysis (reference value: 2.28%); format: functional
HCT-116 [14] = experiment: Induction of apoptosis in human HCT116 cells assessed as late apoptotic cells at 0.35 uM incubated for 24 hrs by Annexin-V-FITC/propidium iodide staining based flow cytometric analysis (reference value: 0.027%); format: functional
HCT-116 [15] = experiment: Induction of apoptosis in human HCT116 cells assessed as necrotic cells at 0.35 uM incubated for 24 hrs by Annexin-V-FITC/propidium iodide staining based flow cytometric analysis (reference value: 0%); format: functional
HCT-116 [16] = experiment: Induction of apoptosis in human HCT116 cells assessed as live cells at 0.7 uM incubated for 24 hrs by Annexin-V-FITC/propidium iodide staining based flow cytometric analysis (reference value: 97.7%); format: functional
HCT-116 [17] = experiment: Induction of apoptosis in human HCT116 cells assessed as early apoptotic cells at 0.7 uM incubated for 24 hrs by Annexin-V-FITC/propidium iodide staining based flow cytometric analysis (reference value: 2.28%); format: functional
HCT-116 [18] = experiment: Induction of apoptosis in human HCT116 cells assessed as late apoptotic cells at 0.7 uM incubated for 24 hrs by Annexin-V-FITC/propidium iodide staining based flow cytometric analysis (reference value: 0.027%); format: functional
HCT-116 [19] = experiment: Induction of apoptosis in human HCT116 cells assessed as necrotic cells at 0.7 uM incubated for 24 hrs by Annexin-V-FITC/propidium iodide staining based flow cytometric analysis (reference value: 0%); format: functional
HCT-116 [20] = experiment: Induction of apoptosis in human HCT116 cells assessed as live cells at 1.4 uM incubated for 24 hrs by Annexin-V-FITC/propidium iodide staining based flow cytometric analysis (reference value: 97.7%); format: functional
HCT-116 [21] = experiment: Induction of apoptosis in human HCT116 cells assessed as early apoptotic cells at 1.4 uM incubated for 24 hrs by Annexin-V-FITC/propidium iodide staining based flow cytometric analysis (reference value: 2.28%); format: functional
HCT-116 [22] = experiment: Induction of apoptosis in human HCT116 cells assessed as late apoptotic cells at 1.4 uM incubated for 24 hrs by Annexin-V-FITC/propidium iodide staining based flow cytometric analysis (reference value: 0.027%); format: functional
HCT-116 [23] = experiment: Induction of apoptosis in human HCT116 cells assessed as necrotic cells at 1.4 uM incubated for 24 hrs by Annexin-V-FITC/propidium iodide staining based flow cytometric analysis (reference value: 0%); format: functional
[24] = biological target: T1, CDK2/Cyclin A2 (Homo sapiens); experiment: Potency index, ratio of AZD5438 IC50 to compound IC50 for CDK2/cyclin A2 (unknown origin) using histone H1 and ATP as substrate incubated for 40 mins by kinase-glo luminescence assay; format: protein-complex assay
HCT-116 [25] = experiment: Induction of apoptosis in human HCT116 cells incubated for 24 hrs by Annexin-V-FITC/propidium iodide staining based flow cytometric analysis; format: functional, cell-based
HCT-116 [26] = experiment: Induction of cell cycle arrest in human HCT116 cells assessed as debris content at 0.35 uM incubated for 24 hrs by PI staining based flow cytometric analysis (reference value: 0%); format: functional
HCT-116 [27] = experiment: Induction of cell cycle arrest in human HCT116 cells assessed as debris content at 0.7 uM incubated for 24 hrs by PI staining based flow cytometric analysis (reference value: 0%); format: functional
HCT-116 [28] = experiment: Induction of cell cycle arrest in human HCT116 cells assessed as debris content at 1.4 uM incubated for 24 hrs by PI staining based flow cytometric analysis (reference value: 0%); format: functional
HCT-116 [29] = experiment: Induction of cell cycle arrest in human HCT116 cells incubated for 24 hrs by PI staining based flow cytometric analysis; format: functional

IC50 (HCT-116 [1]): 700 nM | IC50 (MDA-MB-231): 1800 nM | IC50 (MCF7): 10900 nM | IC50 (HeLa): 450 nM | IC50 (PC-3): 920 nM | IC50 (CDK2/Cyclin A2): 15.4 nM | inhibition [2]: 94% | Ratio IC50 [24]: 3
SMILES: NS(=O)(=O)c1ccc(Nc2nccc(Nc3nc4ccc(F)cc4s3)n2)cc1
Activity (HCT-116 [3]): 36.61% | Activity (HCT-116 [4]): 24.36% | Activity (HCT-116 [5]): 39.03% | Activity (HCT-116 [6]): 35.61% | Activity (HCT-116 [7]): 33.51% | Activity (HCT-116 [8]): 30.88% | Activity (HCT-116 [9]): 34.57% | Activity (HCT-116 [10]): 46.92% | Activity (HCT-116 [11]): 18.51% | Activity (HCT-116 [12]): 80.8% | Activity (HCT-116 [13]): 10.1% | Activity (HCT-116 [14]): 9.07% | Activity (HCT-116 [15]): 0.027% | Activity (HCT-116 [16]): 64.3% | Activity (HCT-116 [17]): 13% | Activity (HCT-116 [18]): 22.3% | Activity (HCT-116 [19]): 0.384% | Activity (HCT-116 [20]): 51.4% | Activity (HCT-116 [21]): 19.1% | Activity (HCT-116 [22]): 29.1% | Activity (HCT-116 [23]): 0.414% | Activity (HCT-116 [25]): Dose-dependent effect | Activity (HCT-116 [26]): 0.74% | Activity (HCT-116 [27]): 6.86% | Activity (HCT-116 [28]): 39.3% | Activity (HCT-116 [29]): Dose-dependent effect
